Measured values reported in paper PMC9948202 (ACS Omega, 2023).

How the values were obtained:
NTS1 = settings: cited from earlier work
hNTS1 = settings: read-out: Ki toward hNTS1; cited from earlier work
hNTS2 = settings: cited from earlier work
NTS2 = NTS2 (Homo sapiens, UniProt O95665); test: Calcium imaging assay; assay type: cell-based
How it was run: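 HT-29 cells grown overnight on glass slides (5 × 10^5 cells, 37 °C, 5% CO2), loaded 30 min in the dark with 100 μM fluo-8 AM, 0.4% pluronic acid and 2.5 mM probenecid in RPMI. Perfused with bicarbonate-glucose buffer (95% O2/5% CO2, pH 7.4, room temperature), washed 10 min. Test compound 10–11 to 10–5 M by rapid perfusion; levocabastine as positive control. Ex 490/Em 514 nm; ΔF/F (%) vs baseline, normalized to levocabastine stimulation; twice in duplicate, 20 cells analysed.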

Sequence of NTS2 (O95665 whole entry, the tested form may be a part): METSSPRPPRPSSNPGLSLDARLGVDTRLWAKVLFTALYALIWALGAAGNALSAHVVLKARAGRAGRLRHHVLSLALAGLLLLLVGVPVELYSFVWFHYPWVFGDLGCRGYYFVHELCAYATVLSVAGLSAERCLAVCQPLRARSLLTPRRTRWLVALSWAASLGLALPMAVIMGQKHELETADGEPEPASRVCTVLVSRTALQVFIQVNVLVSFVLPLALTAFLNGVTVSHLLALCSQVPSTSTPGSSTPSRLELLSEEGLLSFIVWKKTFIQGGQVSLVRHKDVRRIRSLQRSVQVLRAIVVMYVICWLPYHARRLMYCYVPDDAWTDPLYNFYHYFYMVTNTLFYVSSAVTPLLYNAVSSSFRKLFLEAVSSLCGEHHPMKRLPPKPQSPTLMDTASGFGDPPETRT

Compound	hypothermic effect (NTS1)	Ki (hNTS1)	selectivity index hNTS1/hNTS2 (hNTS2)	Ki (hNTS2; read-out: Ki toward hNTS2)	EC50 (NTS2)
H-Lys-Lys-Pro-(D)Trp-Ile-TMSAla-OH [JMV 5504]	no hypothermic effect	3600 nM	423	8.5 nM	
C[C@@H]1CN([C@H]2CC[C@](C#N)(c3ccc(F)cc3)CC2)CC[C@]1(C(=O)O)c1ccccc1 [levocabastine]					118 nM
